A1 inh – inhibitors of the anti-apoptotic protein A1, read as caspase activation. MEF A1-2A-BIM cells, Caspase-Glo 3/7 luminescence, 3 h; percent of clofoctol response, vehicle zero. caspase activation, % (concentration not given with the values). hit rate 0.066% among 330,000. AID 2462;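 active = over half of replicate activation scores above 10%, or exactly half above 10 with the replicate mean above 10; inconclusive = replicate mean below 10 yet half the replicates above 10; inactive = over half of replicates below 10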
Beta cell apopt – blocks beta cell apoptosis; INS-1E cytokine-induced death, ATP luminescence, 48 h; percent of positive-control rescue, neutral wells zero; protection from apoptosis, % (test concentration not listed); hit rate 0.8% among 300,000; AID 435005;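 active = Every replicate reaches about 75%, or at least half do and their mean reaches it too, limit read from the data; inconclusive = At least half of replicates reach the limit but their mean does not; inactive = Under half of replicates reach the limit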;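 also: 0% = cytokine-treated negative control wells and 100% = positive control rescue; higher means more ATP so stronger rescue from cytokine killing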
Calb FLC – affects C. albicans growth with fluconazole; C. albicans CaCi-2 + fluconazole, Alamar Blue growth, 48 h; growth inhibition, % (concentration not given with the values); hit rate 0.57% among 300,000;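 active = growth inhibition above about 58% in most replicates, limit read from the data, passing the limit was not always enough; inconclusive = exactly half the replicates above a set limit; inactive = most replicates below a set limit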;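 also: all wells also contain fluconazole at 8 µg/ml as a sub-toxic cotreatment; 0% = median of DMSO wells and 100% = median of geldanamycin control wells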
TAG inh – triacylglycerol accumulation inhibition; H9c2 cells, Nile Red lipid (TAG) fluorescence; cells loaded with 200 µM oleic acid; hit rate 0.66% among 230,000; inhibition, % at 12.5 µM;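 active = pattern-corrected inhibition of lipid staining of at least 50% with the nuclear-stain viability signal not falling by more than 50%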;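 also: 0% = DMSO wells and 100% = triacsin C control wells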
CSC inhib – blocks cancer stem cells. hit rate 1.1% among 300,000. inhibition, % at 7.5 µM. AID 2717. cancer stem cell-like cells viability, luminescence; in the data active = inhibition above about 75%; inconclusive = no clear call, values can overlap the other calls; tested in HMLE shEcad cells
T cruzi inh – blocks replication of Trypanosoma cruzi; T. cruzi beta-gal in NIH3T3, luminescence, 90 h; inhibition, % (test concentration not listed); hit rate 1.4% among 300,000;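 active = mean inhibition across valid replicates above about 55%, limit read from the data; inconclusive = mean below that limit but half or more replicates reach it; inactive = mean below it, under half of replicates reach it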;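 also: signal also drops with host cell toxicity which is not excluded here; 0% = plate median of DMSO wells and 100% = zero luminescence signal; higher percent means less beta-gal luminescence so fewer parasites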
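Test system: β-gal T. cruzi (Tulahuen C4) inside NIH/3T3 cells / Quantity: 5,000 cells/well / Measured by: luminescence from GalScreen with 0.05% NP40, read after 60 min / Medium: DMEM plus 2% FBS / Measure: parasite load inhibition, % / Reagent: Tulahuen C4 trypomastigotes, 5000/well / Schedule: co-culture of at least 90 h after 3 h attachment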
* = called active by the depositor; ? = inconclusive; . = no result shown. Shown are actives, neighbours in structure and some others; about 3.1% of the full set was active somewhere.

SMILES | A1 inh | Beta cell apopt | Calb FLC | TAG inh | CSC inhib | T cruzi inh
CCN(c1ccccc1)S(=O)(=O)c1cc(C(=O)Nc2ccc(Br)cc2)ccc1F | 0 | -1 | -1 | -5 | 19 | 57*
CCOC(=O)CS(=O)(=O)c1nc(-c2ccccc2)cc(C(F)(F)F)n1 | 8.7* | 96* | -5 | 21 | 99* | -32
CCN1CCN(c2ccc(S(=O)(=O)N3CCOCC3)cc2NC(=O)CCC(C)C)CC1 | 1 | -9 | -4 | 1 | -12 | 56*
Cc1cccc(NNC(=O)C(=O)NNc2cccc(C)c2)c1 | 2 | 1 | 100* | -11 | 93* | 16
Cc1ccc2nc(N/C(N)=N/S(=O)(=O)c3ccc([N+](=O)[O-])cc3)nc(C)c2c1 | 1 | 5 | -3 | . | -11 | 58*
CCOC(=O)C1CCN(C(=O)C2CCN(S(=O)(=O)c3cc(Cl)ccc3OCC)CC2)CC1 | -1 | -5 | . | -13 | 0 | 7
COc1cccc(C(=O)N2CCCN(C)CC2)c1OC | 0 | 0 | 1 | 5 | 57 | -8
Cc1nc(N2CCCCC2)c2c(C)c(C(=O)Nc3ccccc3C(F)(F)F)sc2n1 | 1 | -2 | 6 | -15 | 77* | 49
CC(C)(C)c1cc(Cl)c(O)c(NC(=S)NC(=O)c2cccnc2)c1 | 1 | 24 | 49 | -4 | 26 | 70*
Cc1cc(Cl)ccc1OCC(=O)OCC(=O)NC1CCS(=O)(=O)C1 (stereo not given) | . | . | . | -5 | . | .
CC(C)Oc1ccc(CNCCC2(C(C)C)CCOC(C)(C)C2)cc1 (stereo not given) | 0 | 1 | -18 | 14 | 10 | 68*
CC1=C(C(N)=O)C(c2cccnc2)n2nc(-c3cccc(C)c3)nc2N1 (stereo not given) | -1 | -2 | -4 | 3 | 0 | 66*
COc1cc(OC)c(OC)cc1/C=C1\CC(C)C/C(=C\c2cc(OC)c(OC)cc2OC)C1=O (stereo not given) | 0 | 14 | 2 | . | 12 | 59*
C=CCSc1nsc(NC(=O)Nc2ccc(F)cc2)n1 | -1 | 111* | 2 | -11 | 101* | 35
Cc1ccc2[nH]c(=O)c(CN(Cc3ccccc3)Cc3nnnn3C3CCCC3)cc2c1 | 0 | 4 | 13 | . | -3 | 48
O=C(CSc1cccc2cccnc12)N1CCCC1 | -1 | 54 | 2 | 98 | 18 | 61*
O=C(O)CSc1cccc[n+]1[O-] | 0 | -11 | -12 | . | -14 | -1
O=S(=O)(NCc1ccncc1)c1ccc(S(=O)(=O)NCC2CCCO2)cc1 (stereo not given) | -1 | 21 | 5 | . | 140* | -14
O=C(Nc1cc(F)cc(F)c1)c1ccc(NCCc2ccccc2)c([N+](=O)[O-])c1 | 0 | 7 | -1 | . | -6 | -8
Cc1ccc(C=Nc2ccccc2C(N)=O)s1 | ? | 8 | -3 | . | 78* | -46
CCC(C)n1cnc2c(c1=O)c1nc3ccccc3nc1n2-c1ccc2c(c1)OCCO2 (stereo not given) | 1 | -4 | -10 | . | -10 | 8
CC(=O)Nc1cc(-c2cccc(F)c2)cn2c(-c3ccccc3)cnc12 | . | . | . | -21 | . | .
COc1ccc(-c2nc3c4c(ncn3n2)-c2ccccc2CC42CCCC2)cc1 | 0 | -9 | 10 | . | 4 | 7
O=C(N/N=C/c1ccc([N+](=O)[O-])o1)c1cc2ccccc2o1 | -1 | 100* | 31 | 10 | 8 | 64*
CCOC(=O)c1c(NC(=O)C2CCCO2)sc(C(N)=O)c1C (stereo not given) | 0 | -8 | -20 | . | 14 | -20
COc1cc(/C=C2/CCC/C(=C\c3cc(O)c(OC)c(Cl)c3)C2=O)cc(Cl)c1O | 1 | 9 | 8 | -3 | 119* | 12
Cc1nc(NS(=O)(=O)c2ccc(Cl)s2)c2c3c(sc2n1)CCCC3 | -1 | 8 | -1 | 6 | 34 | -2
c1ccc(N2CCN(c3ccccc3)C2c2cccnc2)cc1 | 0 | 0 | -12 | 6 | -3 | 36
COc1ccc(-c2sc3ccccc3c2C#Cc2cncn2C)cc1 | 0 | 7 | . | 16 | 138* | .

Compound activity (PubChem BioAssay)
